# Shown are actives, neighbours in structure and some others; about 2.9% of the full set was active somewhere.
# Apaf1 inhib: inhibitors of human Apaf-1 apoptosome; O14727; AID 489030; reconstituted apoptosome caspase-3 activity, DEVD-Rh110 fluorescence; inhibition, % at 20 µM; 330,000 compounds, 0.71% hits; active = inhibition of at least 40% at 20 µM;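 also: plate controls were DMSO wells for no effect and DEVD-CHO caspase inhibitor wells for full effect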
#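 Material: biochemical Apaf-1 apoptosome reconstitution. Medium: Hepes buffer, pH 7.5. Also added: cytochrome c activation, bis-DEVD rhodamine 110 substrate. Timing: 30 min compound preincubation, 50 min activation, room temperature. Measured by: rhodamine 110 fluorescence at Ex 480/Em 540 nm.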
# MEKK2 mut-MEK5: signal of MEK5 binding to mutant human MEKK2 PB1 domain. 290,000 compounds, 0.35% hits. bead flow cytometry, Alexa488-MEK5 binding to MEKK2 mutant. percent response, % at 10 µM. AID 1530; in the data active = percent response above about 24%, passing the limit was not always enough
# MEKK3 PB1 HTS: raises or lowers MEK5 binding to the human MEKK3 PB1 domain | AID 1529 | 290,000 compounds, 1.4% hits | bead-based flow cytometry, Alexa488-MEK5 binding to MEKK3; actives lie on both sides; 0 = blocked by unlabeled MEK5, 100 = vehicle | Q99759 | binding response (% of control), % at 10 µM;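 active = binding response more than 3 SD above or below the average of its plate-row segment, actives on both sides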;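 also: Alexa488 bead fluorescence after subtracting the streptavidin-only scavenger bead signal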
# Target sequence (Q99759 whole entry, looked up, the tested form may be a part): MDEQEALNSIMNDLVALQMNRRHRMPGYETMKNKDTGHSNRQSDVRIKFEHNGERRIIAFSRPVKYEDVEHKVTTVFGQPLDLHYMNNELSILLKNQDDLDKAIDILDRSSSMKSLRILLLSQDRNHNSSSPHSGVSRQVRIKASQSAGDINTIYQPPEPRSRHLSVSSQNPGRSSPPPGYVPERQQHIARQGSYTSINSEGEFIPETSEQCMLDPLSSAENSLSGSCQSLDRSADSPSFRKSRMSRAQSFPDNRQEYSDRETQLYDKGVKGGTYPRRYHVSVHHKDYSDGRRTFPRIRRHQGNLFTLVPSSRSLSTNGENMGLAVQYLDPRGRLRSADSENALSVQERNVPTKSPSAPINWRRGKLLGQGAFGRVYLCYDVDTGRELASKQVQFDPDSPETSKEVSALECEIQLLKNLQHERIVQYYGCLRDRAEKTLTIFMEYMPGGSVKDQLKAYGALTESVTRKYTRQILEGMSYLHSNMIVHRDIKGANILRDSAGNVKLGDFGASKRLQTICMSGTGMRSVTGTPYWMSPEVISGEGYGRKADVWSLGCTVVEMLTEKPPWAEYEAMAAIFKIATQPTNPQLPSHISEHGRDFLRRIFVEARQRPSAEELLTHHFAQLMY
# UBC13 polyUb: human UBC13 polyubiquitination inhibition; P61088; UBC13 polyubiquitin chain formation, TR-FRET; inhibition, % at 20 µM; 330,000 compounds, 0.47% hits; in the data active = inhibition above about 45%, passing the limit was not always enough
# MEKK2wt PB1 HTS: raises or lowers MEK5 binding to wildtype human MEKK2 PB1 domain; bead flow cytometry, Alexa488-MEK5 binding to MEKK2 WT; actives lie on both sides; binding response (% of control), % at 10 µM; AID 1531; 290,000 compounds, 1.1% hits; Q9Y2U5; in the data active = binding response below about 67% or above about 130%
# MEKK2wt confirm: raises or lowers MEK5 binding to wildtype human MEKK2, retest. shares compounds with MEKK3 PB1 HTS. bead flow cytometry, Alexa488-MEK5 binding to MEKK2 WT; actives lie on both sides. binding response (% of control), % at 10 µM. 5,900 compounds, 2.4% hits; in the data active = binding response below about 16% or above about 210%; inactive = in between
# MEKK2mut-MEK5: signal of MEK5 binding to mutant human MEKK2, retest; shares compounds with MEKK3 PB1 HTS; bead flow cytometry, Alexa488-MEK5 binding to MEKK2 mutant; percent response, % at 10 µM; 5,900 compounds, 2% hits; AID 1893; in the data active = percent response mostly above about 71%, no sharp cut-off; inactive = mostly below about 38%;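 also: higher means compound restores mutant binding toward wildtype level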
# MEKK3-MEK5 inh: confirmation of inhibitors of MEK5 binding to human MEKK3 | 5,900 compounds, 1.8% hits | shares compounds with MEKK3 PB1 HTS | bead flow cytometry, Alexa488-MEK5 binding to MEKK3; active compounds read low | binding response (% of control), % at 10 µM;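 active = binding response below 72% of control, or above a set upper limit, though filed actives all read lower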;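 also: 100% = DMSO only wells and 0% = binding blocked by excess unlabeled MEK5; lower values mean stronger disruption of MEK5 binding to MEKK3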
# * hit, by the source's call; · = no result given; [ ] = dose if it differs, or a comment.
SMILES,Apaf1 inhib,MEKK2 mut-MEK5,MEKK3 PB1 HTS,UBC13 polyUb,MEKK2wt PB1 HTS,MEKK2wt confirm,MEKK2mut-MEK5,MEKK3-MEK5 inh
CCN(CC)c1ccc(-n2c(O)c(C=C3N=c4ccccc4=N3)sc2=S)cc1,-7,0,153*,-35,99,97,5,105
CCC(c1nc2ccccc2c(=O)n1CCN1CCOCC1)N1C(=O)c2ccccc2C1=O (stereo not given),6,-6,82,3,90,·,·,·
CC(C)c1nnc(NC(=O)CCC2CCCCC2)s1,15,0,99,-2,104,·,·,·
CCN(CC)c1ccc(NC(=O)CN2CCN(CC(=O)Nc3ccccc3F)CC2)cc1,6,13,122*,4,124,104,2,97
OC(CNCCCCNCC(O)C(F)(F)F)C(F)(F)F (stereo not given),7,1,102,-5,100,·,·,·
CCOC(=O)c1ccc(-n2c(C)nc3c(cnn3-c3ccccc3Cl)c2=O)cc1,9,5,124*,-5,117,96,-7,103
CC[N+](C)(C)CC/C=C1/c2ccccc2Sc2ccc(Cl)cc21,-4,5,104,15,111,·,·,·
CCOc1ccccc1NC(=O)CSc1nnc2ccc(-c3cccnc3)nn12,12,-28,66,-10,74,·,·,·
CC(C)Cn1c(N)c(C(=O)COC(=O)c2c(O)c(Cl)cc(Cl)c2Cl)c(=O)n(C)c1=O,14,·,·,5,·,·,·,·
CCS(=O)(=O)Nc1cccc(C2=NN(S(=O)(=O)CC)C(c3ccccc3)C2)c1 (stereo not given),-13,355*,92,-2,142*,98,-11,91
O=C(CSc1ccccc1C(=O)O)NC1CCCCCC1,-24,-11,91,3,91,·,·,·
COc1ccc(-c2ccc(=O)n(Cc3ccccc3)n2)cc1,10,3,104,5,108,·,·,·
Cc1ccc(-c2nc(C(=O)NCCCN3CCOCC3)cc3c2[nH]c2ccccc23)cc1,38,21,101,33,142*,156,41,108
COc1ccc(CN2CC(C(=O)NCc3ccc4c(c3)OCO4)CC2=O)cc1 (stereo not given),0,3,101,6,104,·,·,·
O=C(Cn1nnc(-c2cccs2)n1)NNC(=O)c1ccccc1Cl,-20,24,128*,-2,112,101,1,100
CCOC(=O)C(NC(=O)c1ccccc1)(OCc1ccc(F)cc1)C(F)(F)F (stereo not given),8,1,128*,-4,106,102,0,103
CN(C)CCNC(=O)c1c(NC(=O)c2ccccc2)sc2c1CCCC2,11,14,109,18,148*,134,18,106
CC(C)Cn1c(CN2CCN(C)C(CCO)C2)nc2ccccc21 (stereo not given),-3,9,105,5,109,·,·,·
COc1ccc(CCN2C(=O)C(Oc3ccccc3C)C2c2ccc3c(c2)OCO3)cc1 (stereo not given),18,1,156*,-9,109,93,-10,98
COC(=O)C1=C(C)NC(C)=C(C(=O)O[C@@H]2CCCN(Cc3ccccc3)C2)[C@@H]1c1cccc([N+](=O)[O-])c1,27,10,111,19,145*,120,9,106
NNC(=O)c1oc2ccccc2c1-n1cccc1,-13,4,143*,18,121,94,-6,95
O=C(CN1C(=O)NC(c2ccc(F)cc2)C1=O)NC1CCCCC1 (stereo not given),0,·,·,-12,·,·,·,·
C=CCn1c(=O)c2c3c(sc2n2c(Nc4ccccc4)nnc12)CCCC3,7,-22,10*[inhibitor],10,13*[inhibitor],91,-31,96
COc1ccc(C2c3c(ccc4ccccc34)Oc3ncn4nc(-c5ccco5)nc4c32)cc1 (stereo not given),15,1,126,-9,106,·,·,·
O=C(CC1CCCCC1)NCc1ccccn1,-2,6,122*,3,122,120,15,103
SMILES,Apaf1 inhib,MEKK2 mut-MEK5,MEKK3 PB1 HTS,UBC13 polyUb,MEKK2wt PB1 HTS,MEKK2wt confirm,MEKK2mut-MEK5,MEKK3-MEK5 inh
O=C(NCCCN1CCCCCC1)C1CC(=O)N(CCc2ccccc2)C1 (stereo not given),17,25*,81,40,147*,154,25,94
CCN1CCN(c2ccc(S(=O)(=O)N3CCCCC3)cc2NC(=O)/C=C/c2ccc([N+](=O)[O-])cc2)CC1,36,·,·,10,·,·,·,·
COCC(=O)OCC(=O)Nc1cc([N+](=O)[O-])ccc1Cl,·,-10,95,·,89,·,·,·
CCNC(=O)COC(=O)CNC(=O)c1cc(Cl)cc([N+](=O)[O-])c1,0,-1,97,0,96,·,·,·
O=C(CN1C(=O)NC2(CCCC2)C1=O)OCc1c(F)cccc1Cl,4,·,·,-2,·,·,·,·
COc1ccc(NC(=O)CCSCCC(=O)Nc2ccc(OC)cc2OC)c(OC)c1,6,1,137*,-5,109,101,3,98
O=C(Cc1cccs1)NCCS(=O)(=O)N1CCN(c2ccccc2F)CC1,1,·,·,0,·,·,·,·
Cc1ncc(CO)c(/C=N/NC(=O)c2ccoc2C)c1O,3,·,·,5,·,·,·,·
COc1ccc(C(C(=O)NC2CCCCC2)N(CC2CCCO2)C(=O)C2COc3ccccc3O2)cc1OC (stereo not given),28,7,129*,-6,104,100,8,102
COc1ccccc1C(=O)Nc1nc(C)cc(C)n1,3,·,·,-2,·,·,·,·
Cc1[nH]n(-c2ccc([N+](=O)[O-])cc2)c(=O)c1C=NCCN1CCN(C(=O)c2cccc(F)c2)CC1,10,8,127*,-4,126,110,13,105
Cc1cc(=O)c2c(C)ccc(C)c2[nH]1,-5,-25,74*[inhibitor],11,85,103,2,105
O=C(O)CC(Sc1n[nH]c(=S)s1)C(=O)O (stereo not given),4,-6,98,-10,101,·,·,·
COc1nc(NCCC2=CCCCC2)nc(OC)n1,2,4,124*,8,107,107,4,106
Oc1c(C=Nc2cccc3cccnc23)sc2ccccc12,20,-14,82,-238,50*[inhibitor],62,-24,89
CN(C)c1ccc(N/C=C/C(=O)c2ccccc2)cc1,3,2,100,-34,102,·,·,·
Cc1cc(Cl)ccc1OCC(=O)NC(=S)Nc1ccccc1N1CCOCC1,1,-1,148*,-8,102,97,-2,103

# From PubChem
